From ChEMBL document CHEMBL1122328, “Hypolipidemic activity of phthalimide derivatives. 2. N-phenylphthalimide and derivatives” (1983)

Legend:
Format in all cases: functional
[1] = tested on: Mus musculus; assay: Effect on Serum cholesterol levels on CF1 male mice at a dose of 20 (mg/kg)/day after 16 days
Outline: (§1)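 CF1 male mice (~25 g), drug suspended in 1% carboxymethylcellulose in water, given ip daily for 16 days; n = 6; vehicle control. Tail-vein blood on days 9 and 16, serum cholesterol by modified Liebermann–Burchard reaction; day-14 serum triglyceride by commercial kit; expressed as % control.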

[2] = tested on: Mus musculus; assay: Effect on Serum cholesterol levels on CF1 male mice at a dose of 20 (mg/kg)/day after 9 days; outline: as §1
[3] = tested on: Mus musculus; assay: Effect on Serum triglyceride levels on CF1 male mice at a dose of 20 (mg/kg)/day after 14 days; outline: as §1

Structure (SMILES)	Serum cholesterol (% of control) [1]	Control [2]	Control [3]
CCOC(=O)C(C)(C)Oc1ccc(Cl)cc1 [CLOFIBRATE]	96%	98%	91%
CCc1cccc(N2C(=O)c3ccccc3C2=O)c1	82%	89%	95%
CCc1ccccc1N1C(=O)c2ccccc2C1=O	103%	88%	92%
O=C(O)c1ccc(N2C(=O)c3ccccc3C2=O)cc1	53%	89%	58%
CCc1ccc(N2C(=O)c3ccccc3C2=O)cc1	89%	89%	96%
O=C1c2ccccc2C(=O)N1c1ccccc1 [N-PHENYL-PHTHALIMIDE]	57%	92%	61%
CC(=O)c1ccc(N2C(=O)c3ccccc3C2=O)cc1	55%	83%	66%
CC(=O)c1cccc(N2C(=O)c3ccccc3C2=O)c1	84%	87%	74%
O=C1NC(=O)c2ccccc21 [PHTHALIMIDE]	57%	63%	44%
O=C(O)c1cccc(N2C(=O)c3ccccc3C2=O)c1	69%	81%	71%
O=C(O)c1ccccc1N1C(=O)c2ccccc2C1=O [N-PHTHALOYLANTHRANILIC ACID]	77%	92%	78%
